Test results published in ChEMBL document CHEMBL2424598, “Identification and optimization of pteridinone Toll-like receptor 7 (TLR7) agonists for the oral treatment of viral hepatitis” (J Med Chem, 2013).

How the values were obtained:
[1] = species: Homo sapiens; experiment: Selectivity ratio of MEC for TLR8-mediated TNFalpha production in human PBMC to MEC for TLR7-mediated IFNalpha production in human PBMC
In short: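 Cryopreserved human PBMCs came from leukapheresis of a single healthy donor selected as a consistent responder. Cells were incubated with compound for 24 h over an eight-point concentration range, and cytokine release was measured. MEC is the lowest concentration giving cytokine levels at least 3-fold above untreated cultures, determined per cytokine.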

[2] = target: T1, Toll-like receptor 7 (Homo sapiens) (UniProt Q9NYK1); experiment: Agonist activity at TLR7-mediated IFNalpha production in human PBMC assessed as minimum concentration of compound necessary to generate >3 fold of cytokine levels relative to control
T1 sequence (whole entry): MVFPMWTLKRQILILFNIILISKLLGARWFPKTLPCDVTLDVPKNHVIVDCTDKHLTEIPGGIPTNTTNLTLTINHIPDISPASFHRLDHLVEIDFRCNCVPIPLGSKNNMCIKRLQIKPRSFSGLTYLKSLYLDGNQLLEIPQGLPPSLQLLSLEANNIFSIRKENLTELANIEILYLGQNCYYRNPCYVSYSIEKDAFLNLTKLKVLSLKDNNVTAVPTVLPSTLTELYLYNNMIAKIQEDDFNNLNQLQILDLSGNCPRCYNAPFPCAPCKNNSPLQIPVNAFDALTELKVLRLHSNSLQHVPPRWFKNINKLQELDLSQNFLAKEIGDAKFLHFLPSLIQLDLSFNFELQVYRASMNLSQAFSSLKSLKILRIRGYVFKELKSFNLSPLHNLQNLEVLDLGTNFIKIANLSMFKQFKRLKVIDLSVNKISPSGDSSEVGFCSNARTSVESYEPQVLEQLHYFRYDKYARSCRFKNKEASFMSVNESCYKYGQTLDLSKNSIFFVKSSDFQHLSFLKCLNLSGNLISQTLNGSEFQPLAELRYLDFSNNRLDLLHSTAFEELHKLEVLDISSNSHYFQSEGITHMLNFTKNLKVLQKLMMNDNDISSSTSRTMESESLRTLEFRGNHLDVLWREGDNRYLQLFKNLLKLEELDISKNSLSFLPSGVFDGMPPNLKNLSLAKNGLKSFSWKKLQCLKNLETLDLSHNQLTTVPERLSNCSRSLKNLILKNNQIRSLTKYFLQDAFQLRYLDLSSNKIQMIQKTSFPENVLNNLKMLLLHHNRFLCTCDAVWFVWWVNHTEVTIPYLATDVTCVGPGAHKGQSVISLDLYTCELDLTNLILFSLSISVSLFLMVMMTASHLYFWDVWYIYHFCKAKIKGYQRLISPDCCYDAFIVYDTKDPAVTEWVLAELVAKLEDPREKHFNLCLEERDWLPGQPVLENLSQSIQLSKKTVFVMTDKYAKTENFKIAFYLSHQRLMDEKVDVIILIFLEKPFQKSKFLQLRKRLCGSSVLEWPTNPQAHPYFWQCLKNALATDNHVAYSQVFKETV
In short: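 Cryopreserved PBMCs from leukapheresis of a single healthy human donor, chosen as a consistent, robust responder to TLR7 agonist stimulation. Cells were incubated with compound for 24 h over an eight-point concentration range. Secreted IFN-α was measured to build dose-response curves. MEC was taken as the lowest concentration giving cytokine levels ≥3-fold over untreated control cultures.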

[3] = Lipophilicity, log D of the compound; format: physicochemical; details: octanol/water

## Nc1nc(OCC2CCOCC2)nc2c1NC(=O)CN2Cc1cccc(CN2CCCC2)c1
[1]
  Ratio: 100
[2]
  MEC: 10 nM

## CCCN(C)C(=O)c1nc(N)c2c(n1)N(Cc1cccc(CN3CCCC3)c1)CC(=O)N2
[1]
  Ratio: 10
[2]
  MEC: 1000 nM

## CCCCOc1nc(N)c2c(n1)N(Cc1ccc3c(c1)CCN(C(C)C)C3)CC(=O)N2
[1]
  Ratio: 10
[2]
  MEC: 3 nM

## CCCCCc1nc(N)c2c(n1)N(Cc1cccc(CN3CCCC3)c1)CC(=O)N2
[1]
  Ratio: 30
[2]
  MEC: 320 nM

## COCCOc1nc(N)c2c(n1)N(Cc1cccc(CN3CCCC3)c1)CC(=O)N2
[3]
  logD: 1
[1]
  Ratio: 1000
[2]
  MEC: 10 nM

## CCC(CC)COc1nc(N)c2c(n1)N(Cc1cccc(CN3CCCC3)c1)CC(=O)N2
[1]
  Ratio: 30
[2]
  MEC: 10 nM

## CC(C)COc1nc(N)c2c(n1)N(Cc1cccc(CN3CCCC3)c1)CC(=O)N2
[1]
  Ratio: 0
[2]
  MEC: 10000 nM

## Nc1nc(OCC2CCCCC2)nc2c1NC(=O)CN2Cc1cccc(CN2CCCC2)c1
[1]
  Ratio: 3.3
[2]
  MEC: 3000 nM

## CCCCOc1nc(N)c2c(n1)N(Cc1cccc(CN3CCOCC3)c1)CC(=O)N2
[1]
  Ratio: 3.3
[2]
  MEC: 300 nM

## CCCCOc1cc2c([nH]c(=O)c(=O)n2Cc2cccc(CN3CCCC3)c2)c(N)n1
[1]
  Ratio: 10
[2]
  MEC: 30 nM

## CCCCSc1nc(N)c2c(n1)N(Cc1cccc(CN3CCCC3)c1)CC(=O)N2
[1]
  Ratio: 30
[2]
  MEC: 100 nM

## CCCN(C)C(=O)c1nc(N)c2[nH]c(=O)c(=O)n(Cc3cccc(CN4CCCC4)c3)c2n1
[1]
  Ratio: 10
[2]
  MEC: 1000 nM

## Nc1nc(OCc2ccccc2)nc2c1NC(=O)CN2Cc1cccc(CN2CCCC2)c1
[1]
  Ratio: 3.3
[2]
  MEC: 3000 nM

## CCCCOc1nc(N)c2c(n1)N(Cc1ccc(-c3cccc(CN4CCCC4)c3)cc1)CC(=O)N2
[1]
  Ratio: 10
[2]
  MEC: 3 nM

## CCC[C@H](C)Oc1nc(N)c2c(n1)N(Cc1cccc(CN3CCCC3)c1)CC(=O)N2
[1]
  Ratio: 33
[2]
  MEC: 3 nM

## CCCCOc1nc(N)c2c(n1)N(Cc1cccc(CN3CCCC3)c1)CCC(=O)N2
[2]
  MEC: > 10000 nM

## CCCCOc1nc(N)c2c(n1)N(Cc1ccc(CN3CCCC3)cc1)CC(=O)N2
[1]
  Ratio: 10
[2]
  MEC: 1 nM

## CCCCOc1nc(N)c2c(n1)N(Cc1ccc(-c3ccc(CN4CCCC4)cc3)cc1)CC(=O)N2
[1]
  Ratio: 3.3
[2]
  MEC: 3 nM

## CCCCOc1nc(N)c2c(n1)N(C)C(Cc1cccc(CN3CCCC3)c1)C(=O)N2 (configuration not stated)
[1]
  Ratio: 30
[2]
  MEC: 320 nM

## CCCCOc1nc(N)c2c(n1)N(Cc1cccc(CN3CCCCC3)c1)CC(=O)N2
[1]
  Ratio: 3.3
[2]
  MEC: 30 nM

## CCCCOc1cc2c([nH]c(=O)c(=O)n2Cc2ccc(CN3CCCC3)cc2)c(N)n1
[1]
  Ratio: 3
[2]
  MEC: 3 nM

## CCCCOc1nc(N)c2c(n1)N(Cc1ccccc1)CC(=O)N2
[1]
  Ratio: 0.3

## CCCCOc1cc2c([nH]c(=O)c(=O)n2Cc2ccc(-c3ccc(CN4CCCC4)cc3)cc2)c(N)n1
[1]
  Ratio: 3
[2]
  MEC: 10 nM

## COCCOc1cc2c(c(N)n1)NC(=O)CN2Cc1ccc(CN2CCCC2)cc1
[1]
  Ratio: 10
[2]
  MEC: 0.32 nM

## CCCCOc1nc(N)c2c(n1)N(Cc1ccc(CCCN3CCCC3)nc1)CC(=O)N2
[1]
  Ratio: 30
[2]
  MEC: 3 nM

## CCCCOc1nc(N)c2c(n1)NC(Cc1cccc(CN3CCCC3)c1)C(=O)N2 (configuration not stated)
[2]
  MEC: > 10000 nM

## CCCCOc1nc(N)c2c(n1)N(Cc1cccc(CN3CCCC3)c1)C(C)C(=O)N2 (configuration not stated)
[1]
  Ratio: 30
[2]
  MEC: 300 nM

## CCCCOc1cc2c([nH]c(=O)c(=O)n2Cc2ccc(-c3cccc(CN4CCCC4)c3)cc2)c(N)n1
[1]
  Ratio: 3
[2]
  MEC: 30 nM

## CCCCNc1nc(N)c2[nH]c(=O)c(=O)n(Cc3cccc(CN4CCCC4)c3)c2n1
[1]
  Ratio: 30
[2]
  MEC: 3 nM

## CCCCOc1nc(N)c2c(n1)N(Cc1ccc3c(c1)CN(C(C)C)CC3)CC(=O)N2
[1]
  Ratio: 3
[2]
  MEC: 3 nM

## CCCCOc1nc(N)c2[nH]c(=O)n(Cc3cccc(CN4CCCC4)c3)c2n1
[2]
  MEC: 0.03 nM

## CCCCOc1nc(N)c2c(n1)N1Cc3cccc(CN4CCCC4)c3CC1C(=O)N2 (configuration not stated)
[1]
  Ratio: 10
[2]
  MEC: 300 nM

## CCCCOc1nc(N)c2[nH]c(=O)c(=O)n(Cc3cccc(CN4CCCC4)c3)c2n1
[1]
  Ratio: 33
[2]
  MEC: 3 nM

## CCCCOc1cc2c(c(N)n1)NC(=O)CN2Cc1cccc(CN2CCCC2)c1
[1]
  Ratio: 10
[2]
  MEC: 300 nM

## CCCCOc1nc(N)c2c(n1)N(Cc1ccc(CN3CCCC3)cc1)C(C)C(=O)N2 (configuration not stated)
[1]
  Ratio: 30
[2]
  MEC: 10 nM

## CCCCOc1nc(N)c2c(n1)N(C)C(Cc1ccc(CN3CCCC3)cc1)C(=O)N2 (configuration not stated)
[1]
  Ratio: 10
[2]
  MEC: 1000 nM

## CCCCOc1nc(N)c2c(n1)N(Cc1cccc(CN3CCCC3)c1)C1(CC1)C(=O)N2
[1]
  Ratio: 3
[2]
  MEC: 1000 nM

## COCCOc1nc(N)c2[nH]c(=O)c(=O)n(Cc3cccc(CN4CCCC4)c3)c2n1
[1]
  Ratio: 3
[2]
  MEC: 100 nM

## Nc1nc(OCCC2CC2)nc2c1NC(=O)CN2Cc1cccc(CN2CCCC2)c1
[1]
  Ratio: 10
[2]
  MEC: 30 nM

## CCCCOc1nc(N)c2c(n1)N(Cc1ccccc1CN1CCCC1)CC(=O)N2
[1]
  Ratio: 100
[2]
  MEC: 100 nM

## COCCNc1nc(N)c2c(n1)N(Cc1cccc(CN3CCCC3)c1)CC(=O)N2
[1]
  Ratio: 10
[2]
  MEC: 1000 nM

## CCCCCOc1nc(N)c2c(n1)N(Cc1cccc(CN3CCCC3)c1)CC(=O)N2
[1]
  Ratio: 100
[2]
  MEC: 100 nM

## CCCCOc1cc2c(c(N)n1)NC(=O)CN2Cc1ccc(CN2CCCC2)cc1
[1]
  Ratio: 10
[2]
  MEC: 30 nM

## CCCCOc1nc(N)c2[nH]c(=O)c(=O)n(Cc3ccc(CN4CCCC4)cc3)c2n1
[1]
  Ratio: 10
[2]
  MEC: 0.32 nM

## CCCCNc1nc(N)c2c(n1)N(Cc1cccc(CN3CCCC3)c1)CC(=O)N2
[1]
  Ratio: 1000
[2]
  MEC: 10 nM
